According to ChEMBL document CHEMBL1153046, “Synthesis and antitumor activity of substituted triazolo[4,3-a]pyrimidin-6-sulfonamide with an incorporated thiazolidinone moiety” (2009):

How the values were obtained:
Assay type in all cases: functional
HL-60(TB) = test: Growth inhibition of human HL-60(TB) cells after 48 hrs by sulforhodamine B assay; conditions: HL-60, 48 h
Procedure, shortened: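 NCI 60-cell-line panel. Cells were grown in RPMI1640 with 5% fetal calf serum and 2 mM L-glutamine, seeded at a density suited to each line, and preincubated 24 h. Compounds were tested at a minimum of five concentrations at 10-fold dilutions over a 5-log range, with 48 h continuous exposure. Growth was read by sulforhodamine B protein staining, and GI50 was taken from dose-response curves.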

K562 = test: Growth inhibition of human K562 cells after 48 hrs by sulforhodamine B assay; conditions: K562, 48 h
Procedure, shortened: (§1)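 NCI 60-cell-line panel. Cells are grown in RPMI1640 with 5% fetal calf serum and 2 mM L-glutamine, seeded at a density set by growth characteristics, and preincubated 24 h. Compound is tested at a minimum of five concentrations at 10-fold dilution, with 48 h continuous exposure. Viability is read by sulforhodamine B protein assay. GI50, TGI and LC50 come from dose-response curves.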

MOLT-4 = test: Growth inhibition of human MOLT4 cells after 48 hrs by sulforhodamine B assay; conditions: MOLT-4, 48 h; procedure, shortened: as §1
[1] = Growth inhibition of human […] cells after 48 hrs by sulforhodamine B assay; procedure, shortened: as §1
SR = test: Growth inhibition of human SR cells after 48 hrs by sulforhodamine B assay
Procedure, shortened: (§2)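 NCI 60-cell-line panel (nine cancer types), with cells grown in RPMI1640 plus 5% fetal calf serum and 2 mM L-glutamine. Cells are seeded at a density that depends on the line and preincubated 24 h. Compounds are then applied at a minimum of five 10-fold dilutions over a 5-log range with 48 h continuous exposure. Viability is read by SRB protein assay, and GI50 is derived from dose-response curves in units of 10^-5 M.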

HOP-62 = test: Growth inhibition of human HOP62 cells after 48 hrs by sulforhodamine B assay; conditions: HOP-62, 48 h; procedure, shortened: as §1
NCI-H460 = test: Growth inhibition of human NCI-H460 cells after 48 hrs by sulforhodamine B assay; conditions: NCI-H460, 48 h; procedure, shortened: as §1
NCI-H522 = test: Growth inhibition of human NCI-H522 cells after 48 hrs by sulforhodamine B assay; conditions: NCI-H522, 48 h; procedure, shortened: as §1
COLO 205 = test: Growth inhibition of human COLO205 cells after 48 hrs by sulforhodamine B assay; conditions: COLO 205, 48 h; procedure, shortened: as §1
HCC 2998 = test: Growth inhibition of human HCC2998 cells after 48 hrs by sulforhodamine B assay; conditions: HCC 2998, 48 h; procedure, shortened: as §1
HCT-15 = test: Growth inhibition of human HCT15 cells after 48 hrs by sulforhodamine B assay; conditions: HCT-15, 48 h; procedure, shortened: as §1
HT-29 = test: Growth inhibition of human HT-29 cells after 48 hrs by sulforhodamine B assay; conditions: HT-29, 48 h; procedure, shortened: as §1
SW-620 = test: Growth inhibition of human SW620 cells after 48 hrs by sulforhodamine B assay; conditions: SW-620, 48 h; procedure, shortened: as §2
SF-295 = test: Growth inhibition of human SF295 cells after 48 hrs by sulforhodamine B assay; conditions: SF-295, 48 h; procedure, shortened: as §1
SF-539 = test: Growth inhibition of human SF539 cells after 48 hrs by sulforhodamine B assay; conditions: SF-539, 48 h; procedure, shortened: as §1
SNB-75 = test: Growth inhibition of human SNB75 cells after 48 hrs by sulforhodamine B assay; conditions: SNB-75, 48 h; procedure, shortened: as §2
M14 = test: Growth inhibition of human M14 cells after 48 hrs by sulforhodamine B assay; conditions: M14, 48 h; procedure, shortened: as §1
UACC-257 = test: Growth inhibition of human UACC257 cells after 48 hrs by sulforhodamine B assay; conditions: UACC-257, 48 h; procedure, shortened: as §2
OVCAR-3 = test: Growth inhibition of human OVCAR-3 cells after 48 hrs by sulforhodamine B assay; conditions: OVCAR-3, 48 h; procedure, shortened: as §1
OVCAR-5 = test: Growth inhibition of human OVCAR5 cells after 48 hrs by sulforhodamine B assay; conditions: OVCAR-5, 48 h; procedure, shortened: as §1
OVCAR-8 = test: Growth inhibition of human OVCAR8 cells after 48 hrs by sulforhodamine B assay; conditions: OVCAR-8, 48 h; procedure, shortened: as §1
A498 = test: Growth inhibition of human A498 cells after 48 hrs by sulforhodamine B assay; conditions: A498, 48 h; procedure, shortened: as §1
TK-10 = test: Growth inhibition of human TK10 cells after 48 hrs by sulforhodamine B assay; conditions: TK-10, 48 h; procedure, shortened: as §2
MCF7 [2] = test: Antiproliferative activity against human MCF7 cells assessed as cell growth at 100 uM after 48 hrs by alamar blue assay; conditions: MCF7, 48 h, read-out: Activity
Procedure, shortened: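 NCI three-cell-line primary screen. Cells are seeded and preincubated in microtiter plates. Compound is added at a single 10^-4 M concentration and cultures are incubated 48 h. The end-point is read with alamar blue. Results are given as percent growth relative to untreated control cells.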

CCRF-CEM = test: Growth inhibition of human CCRF-CEM cells after 48 hrs by sulforhodamine B assay; procedure, shortened: as §1
MCF7 [3] = test: Growth inhibition of human MCF7 cells after 48 hrs by sulforhodamine B assay; conditions: MCF7, 48 h; procedure, shortened: as §1
NCI/ADR-RES = test: Growth inhibition of human NCI/ADR-RES cells after 48 hrs by sulforhodamine B assay; procedure, shortened: as §1
[4] = Growth inhibition of human Hs 578T cells after 48 hrs by sulforhodamine B assay; procedure, shortened: as §1
BT-549 = test: Growth inhibition of human BT549 cells after 48 hrs by sulforhodamine B assay; conditions: BT-549, 48 h; procedure, shortened: as §1
T47D = test: Growth inhibition of human T47D cells after 48 hrs by sulforhodamine B assay; procedure, shortened: as §2
[5] = read-out: LC50 (the source's name)

## COc1ccc(/C=N/c2nc3[nH]nc(C)n3c(=O)c2S(=O)(=O)NN2C(=O)C(CN3CCN(C)CC3)SC2c2cccs2)cc1 (stereo not drawn)
HL-60(TB)
  GI50: 3.41 µM
  LC50: 31.3 µM
  TGI: 7.04 µM
K562
  GI50: 2.87 µM
  LC50: 68.2 µM
  TGI: 6.75 µM
MOLT-4
  GI50: 2.88 µM
  TGI: 18.3 µM
MOLT-4; [5]
  CC50: > 100 µM
[1]
  GI50: 2.56 µM
  TGI: 8.21 µM
[1]; [5]
  CC50: > 100 µM
SR
  GI50: 0.79 µM
  LC50 (concentration killing 50% of cells): 13.1 µM
  TGI: 3.03 µM
HOP-62
  GI50: 1.7 µM
  LC50: > 100 µM
  TGI: > 100 µM
NCI-H460
  GI50: 8.2 µM
  TGI: > 100 µM
NCI-H522
  GI50: 2.63 µM
  TGI: 13.3 µM
COLO 205
  GI50: 5.29 µM
  TGI: 21 µM
HCC 2998
  GI50: 1.34 µM
  LC50: > 100 µM
  TGI: 16.8 µM
HCT-15
  GI50: 0.65 µM
  TGI: > 100 µM
HT-29
  GI50: 1.96 µM
SW-620
  GI50: 1.38 µM
SF-295
  GI50: 1.02 µM
  LC50 (concentration killing 50% of cells): > 100 µM
  TGI: > 100 µM
SF-539
  GI50: 1.77 µM
  LC50: > 100 µM
  TGI: 5.58 µM
SNB-75
  GI50: 2.01 µM
  TGI: > 100 µM
M14
  GI50: 1.36 µM
  LC50 (concentration killing 50% of cells): > 100 µM
  TGI: > 100 µM
UACC-257
  GI50: 2.52 µM
  LC50: > 100 µM
  TGI: > 100 µM
OVCAR-3
  GI50: 0.88 µM
  LC50 (concentration killing 50% of cells): > 100 µM
  TGI: > 100 µM
OVCAR-5
  GI50: 8.31 µM
  LC50 (concentration causing 50% net cell kill): > 100 µM
  TGI: > 100 µM
OVCAR-8
  GI50: 3.53 µM
  TGI: 40.5 µM
A498
  GI50: 0.5 µM
  LC50 (concentration giving 50% net cell kill): > 100 µM
  TGI: 3.2 µM
TK-10
  GI50: 5.9 µM
  LC50: > 100 µM
  TGI: > 100 µM
MCF7 [2]
  growth at 100 µM: 46%
CCRF-CEM
  GI50: 3.52 µM
  TGI: 16.1 µM
MCF7 [3]
  GI50: 5.8 µM
  TGI: > 100 µM
NCI/ADR-RES
  GI50: 1.5 µM
  TGI: 6.98 µM
[4]
  GI50: 3.05 µM
  LC50 (concentration killing 50% of cells): > 100 µM
  TGI: > 100 µM
BT-549
  GI50: 11.3 µM
  TGI: > 100 µM
T47D
  GI50: > 100 µM
  TGI: > 100 µM
